Measurements published in article PMC8024882 (Toxicology Reports, 2021).

Experiments:
JIMT-1 cells = settings: JIMT-1, 2D cultures, normoxia, FBS-supplemented medium; cited from earlier work
[1] = system: JIMT-1 breast cancer cells; test: MTT dose response assay, JIMT-1 cells in 2D and 3D PCL 96-well plates; type: cell-based, human; settings: JIMT-1, 2D culture, hypoxia (1 % O2), 72 h, mean of three experiments ± SEM
Summary of the method: (§1)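 Accutase-detached cells seeded at 7000 (2D) or 21,000 (3D; O2-plasma-treated, ethanol-sterilized PCL fibre-mesh wells) per 180 μL. After 24 h normoxic attachment, compound added, then 72 h at 18 % O2/5 % CO2 or 1 % O2. MTT (20 μL of 5 mg/mL) 2 h; formazan dissolved in DMSO (2D 15 min, 3D 2 h shaking); absorbance background-subtracted. IC50 = 50 % MTT reduction; ≥3 experiments, 3–6 wells/concentration.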

[2] = system: human dermal fibroblasts (HDFs); test: MTT dose response assay, HDFs in 2D and 3D PCL 96-well plates; type: cell-based; settings: HDF, 72 h, mean of three experiments ± SEM
Summary of the method: as §1

In the case of “salinomycin analogue 20-ethyl carbonate-Na [SAEC]”, the IC50 (JIMT-1 cells) is given as 0.09 ± 2e-05 µM, the IC50 [1] is given as 0.0804 ± 0.0133 µM and the IC50 ([2]; 2D culture, hypoxia (1 % O2)) is given as 0.239 ± 0.0062 µM. For the same substance, the IC50 ([2]; 2D culture, normoxia (18 % O2)) was 0.0977 ± 0.0118 µM, the IC50 ([2]; 3D culture, hypoxia (1 % O2)) was 0.316 ± 0.0351 µM and the IC50 ([2]; 3D culture, normoxia (18 % O2)) was 0.15 ± 0.0344 µM.
